Data: ChEMBL document CHEMBL2434855, “Aggrecanase-2 inhibitors based on the acylthiosemicarbazide zinc-binding group” (Eur J Med Chem, 2013)

Assays:
[1] = molecular target: Collagenase 3 (Homo sapiens, UniProt P45452); test: Inhibition of human MMP-13 after 10 mins
[2] = molecular target: Disintegrin and metalloproteinase domain-containing protein 17 (Homo sapiens, UniProt P78536); test: Inhibition of human TACE after 5 mins
[3] = molecular target: T1, Matrilysin (Homo sapiens, UniProt P09237); test: Inhibition of human MMP-7 after 45 mins
T1 sequence (P09237 whole entry): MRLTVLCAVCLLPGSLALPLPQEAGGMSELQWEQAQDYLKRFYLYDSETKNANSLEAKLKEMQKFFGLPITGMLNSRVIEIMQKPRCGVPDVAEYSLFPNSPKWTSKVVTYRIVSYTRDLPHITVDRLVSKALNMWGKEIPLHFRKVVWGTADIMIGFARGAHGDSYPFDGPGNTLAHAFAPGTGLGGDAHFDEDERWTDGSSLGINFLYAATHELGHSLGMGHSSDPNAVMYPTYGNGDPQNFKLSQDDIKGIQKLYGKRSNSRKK

[4] = molecular target: Macrophage metalloelastase (Homo sapiens, UniProt P39900); test: Inhibition of human MMP-12 after 60 mins
[5] = molecular target: T2, 72 kDa type IV collagenase (Homo sapiens, UniProt P08253); test: Inhibition of human MMP-2 using NFF-2 as substrate at 10 uM after 90 mins
Target sequence in this assay (P08253 110-660 limits assumed): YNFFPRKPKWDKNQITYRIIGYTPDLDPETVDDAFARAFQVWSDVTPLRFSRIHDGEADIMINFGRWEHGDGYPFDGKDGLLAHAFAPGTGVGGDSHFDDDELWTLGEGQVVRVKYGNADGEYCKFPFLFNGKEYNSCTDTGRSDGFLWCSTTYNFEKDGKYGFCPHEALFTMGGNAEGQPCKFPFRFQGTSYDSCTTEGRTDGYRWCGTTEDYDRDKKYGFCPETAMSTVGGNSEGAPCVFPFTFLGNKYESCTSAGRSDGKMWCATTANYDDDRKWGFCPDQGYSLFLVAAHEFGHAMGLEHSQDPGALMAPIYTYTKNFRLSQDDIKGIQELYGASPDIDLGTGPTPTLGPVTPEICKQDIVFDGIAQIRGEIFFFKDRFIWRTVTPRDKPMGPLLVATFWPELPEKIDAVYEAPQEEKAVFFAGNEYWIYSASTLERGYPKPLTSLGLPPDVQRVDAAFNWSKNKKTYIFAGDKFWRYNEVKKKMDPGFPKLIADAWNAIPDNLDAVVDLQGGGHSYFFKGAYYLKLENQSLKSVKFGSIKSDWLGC

[6] = molecular target: T3, A disintegrin and metalloproteinase with thrombospondin motifs 4 (Homo sapiens, UniProt O75173); test: Inhibition of human recombinant ADAMTS-4 using QTVTWPDMELPLPRNITEGEARGSVIL-TVKPIFEVSPSPL(biotinyl)K as substrate incubated for 10 mins prior to substrate addition measured after 3 hrs by spectrophotometry
T3 sequence (O75173 whole entry): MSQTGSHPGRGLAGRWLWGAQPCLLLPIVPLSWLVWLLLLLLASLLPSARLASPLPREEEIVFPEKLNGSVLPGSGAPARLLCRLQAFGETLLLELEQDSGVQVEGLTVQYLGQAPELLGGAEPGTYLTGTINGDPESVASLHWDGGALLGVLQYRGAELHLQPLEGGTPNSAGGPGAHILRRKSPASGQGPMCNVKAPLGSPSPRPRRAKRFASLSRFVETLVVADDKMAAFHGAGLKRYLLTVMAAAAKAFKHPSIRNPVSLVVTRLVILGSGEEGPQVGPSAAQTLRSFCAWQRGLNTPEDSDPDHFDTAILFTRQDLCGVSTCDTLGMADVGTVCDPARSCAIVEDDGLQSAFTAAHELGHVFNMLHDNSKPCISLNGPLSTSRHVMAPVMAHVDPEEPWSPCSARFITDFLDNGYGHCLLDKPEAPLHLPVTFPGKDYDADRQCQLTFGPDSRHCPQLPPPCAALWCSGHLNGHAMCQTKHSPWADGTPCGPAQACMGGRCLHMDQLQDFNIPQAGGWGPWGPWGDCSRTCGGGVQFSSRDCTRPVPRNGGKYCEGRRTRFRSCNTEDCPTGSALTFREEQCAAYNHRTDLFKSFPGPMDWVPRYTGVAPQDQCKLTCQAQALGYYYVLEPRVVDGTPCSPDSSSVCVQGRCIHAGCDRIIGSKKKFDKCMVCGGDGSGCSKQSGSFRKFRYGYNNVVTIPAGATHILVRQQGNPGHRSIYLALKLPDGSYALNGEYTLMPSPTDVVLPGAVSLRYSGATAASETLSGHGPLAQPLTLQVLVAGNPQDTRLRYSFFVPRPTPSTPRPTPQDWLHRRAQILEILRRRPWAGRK
Method in brief: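 It was then added to streptavidin wells coated with the biotinylated 41-mer aggrecan peptide and reacted for 3 h at 37 °C. Cleavage product was detected by BC-3 anti-ARGxx ELISA with HRP and TMB, read at 450 nm.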

[7] = molecular target: Neutrophil collagenase (Homo sapiens, UniProt P22894); test: Inhibition of human MMP-8 using Mca-Pro-Cha-Gly-Nva-His-Ala-Dpa-NH2 as substrate after 120 mins
[8] = molecular target: T2, 72 kDa type IV collagenase; test: Inhibition of human MMP-2 using NFF-2 as substrate after 90 mins
Target sequence in this assay (P08253 whole entry): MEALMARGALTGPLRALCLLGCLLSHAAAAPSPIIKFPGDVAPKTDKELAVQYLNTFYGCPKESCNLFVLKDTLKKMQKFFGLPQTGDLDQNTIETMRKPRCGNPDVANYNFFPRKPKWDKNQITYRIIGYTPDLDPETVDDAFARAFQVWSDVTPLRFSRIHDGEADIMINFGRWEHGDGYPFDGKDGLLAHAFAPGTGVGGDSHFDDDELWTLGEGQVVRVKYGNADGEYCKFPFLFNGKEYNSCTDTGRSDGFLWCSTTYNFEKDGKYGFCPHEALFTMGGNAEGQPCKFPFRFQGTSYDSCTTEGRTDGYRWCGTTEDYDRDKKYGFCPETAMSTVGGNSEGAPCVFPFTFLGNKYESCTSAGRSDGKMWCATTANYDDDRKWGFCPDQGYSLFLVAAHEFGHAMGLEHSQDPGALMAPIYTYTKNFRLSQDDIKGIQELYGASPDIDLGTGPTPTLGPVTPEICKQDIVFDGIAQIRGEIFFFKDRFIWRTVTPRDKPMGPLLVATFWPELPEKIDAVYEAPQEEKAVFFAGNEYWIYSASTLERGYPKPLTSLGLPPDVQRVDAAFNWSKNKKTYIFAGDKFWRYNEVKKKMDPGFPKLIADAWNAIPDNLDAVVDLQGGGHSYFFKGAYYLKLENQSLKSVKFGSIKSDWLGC

Neutrophil collagenase, sequence (P22894 whole entry): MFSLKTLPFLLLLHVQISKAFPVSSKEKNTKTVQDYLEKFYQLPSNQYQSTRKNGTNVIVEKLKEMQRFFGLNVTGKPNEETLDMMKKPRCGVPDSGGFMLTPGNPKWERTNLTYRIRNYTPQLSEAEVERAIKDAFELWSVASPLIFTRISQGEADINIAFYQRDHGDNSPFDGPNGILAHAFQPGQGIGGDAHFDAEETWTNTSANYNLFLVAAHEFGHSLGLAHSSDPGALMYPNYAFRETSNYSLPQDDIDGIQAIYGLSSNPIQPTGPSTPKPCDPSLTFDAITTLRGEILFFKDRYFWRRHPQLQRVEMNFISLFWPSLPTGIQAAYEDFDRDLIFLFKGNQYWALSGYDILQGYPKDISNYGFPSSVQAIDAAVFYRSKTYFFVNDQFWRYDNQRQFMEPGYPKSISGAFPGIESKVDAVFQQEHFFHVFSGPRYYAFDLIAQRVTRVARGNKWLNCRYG
Macrophage metalloelastase, sequence (P39900 whole entry): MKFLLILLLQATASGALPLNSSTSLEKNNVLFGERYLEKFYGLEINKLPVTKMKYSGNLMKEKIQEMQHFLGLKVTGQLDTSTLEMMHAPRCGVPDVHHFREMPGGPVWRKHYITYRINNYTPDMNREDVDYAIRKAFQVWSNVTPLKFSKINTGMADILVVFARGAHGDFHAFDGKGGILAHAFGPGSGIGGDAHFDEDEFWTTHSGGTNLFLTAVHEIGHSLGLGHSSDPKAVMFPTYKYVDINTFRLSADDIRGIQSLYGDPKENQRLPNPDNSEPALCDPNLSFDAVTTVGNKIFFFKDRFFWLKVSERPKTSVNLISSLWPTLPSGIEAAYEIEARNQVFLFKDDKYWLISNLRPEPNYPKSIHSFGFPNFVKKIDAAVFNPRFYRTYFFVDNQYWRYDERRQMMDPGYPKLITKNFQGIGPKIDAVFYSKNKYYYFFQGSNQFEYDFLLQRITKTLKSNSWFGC
Disintegrin and metalloproteinase domain-containing protein 17, sequence (P78536 whole entry, the tested form may be a part): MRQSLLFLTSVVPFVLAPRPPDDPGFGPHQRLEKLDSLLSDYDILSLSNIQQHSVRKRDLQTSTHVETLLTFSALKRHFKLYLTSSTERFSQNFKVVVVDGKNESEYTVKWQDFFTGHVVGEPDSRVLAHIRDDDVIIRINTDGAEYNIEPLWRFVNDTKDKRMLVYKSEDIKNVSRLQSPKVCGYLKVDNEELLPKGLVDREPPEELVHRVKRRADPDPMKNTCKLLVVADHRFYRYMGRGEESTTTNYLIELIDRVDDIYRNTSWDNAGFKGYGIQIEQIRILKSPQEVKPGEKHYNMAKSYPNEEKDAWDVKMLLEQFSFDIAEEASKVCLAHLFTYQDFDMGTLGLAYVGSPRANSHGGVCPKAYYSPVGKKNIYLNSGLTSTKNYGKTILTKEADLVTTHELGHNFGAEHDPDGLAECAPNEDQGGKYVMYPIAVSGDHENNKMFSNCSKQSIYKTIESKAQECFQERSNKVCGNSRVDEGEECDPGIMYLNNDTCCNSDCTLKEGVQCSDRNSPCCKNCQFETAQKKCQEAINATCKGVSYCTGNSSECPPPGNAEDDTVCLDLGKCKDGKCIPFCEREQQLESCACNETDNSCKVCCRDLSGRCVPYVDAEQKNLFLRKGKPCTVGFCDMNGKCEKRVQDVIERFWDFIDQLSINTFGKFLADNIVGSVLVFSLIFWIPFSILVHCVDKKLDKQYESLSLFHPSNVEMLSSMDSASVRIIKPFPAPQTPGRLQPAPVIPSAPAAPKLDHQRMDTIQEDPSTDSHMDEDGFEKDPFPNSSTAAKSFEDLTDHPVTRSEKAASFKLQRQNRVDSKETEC

- IC50 [1]: > 100 µM
- IC50 [2]: > 10 µM
- IC50 [3]: > 100 µM
- IC50 [4]: > 100 µM
- inhibition [5]: < 10%
- IC50 [7]: 47 µM
- IC50 [8]: > 10 µM
SMILES: O=C(COc1ccc(Cl)cc1)NNC(=S)NCCCCC1CCCCC1
- IC50 [6]: 630 nM
